Experimental data of several laboratories.
Target: Calcium/calmodulin-dependent protein kinase kinase 1 (CAMKK1, Homo sapiens, UniProt Q8N5S9)

| SMILES | observed | mode | technique | tested at | quantity | result |
| --- | --- | --- | --- | --- | --- | --- |
| O=c1[nH]c2ccccc2n1C1CCN(Cc2ccc(-c3[nH]c4cc5ncnc5cc4nc3-c3ccccc3)cc2)CC1 | cell-free assay | – | – | 0.5 µM | remaining signal | 117% |
| N#CC1(c2ccccn2)CCN(Cc2cc(C(=O)O)c(=O)n3ccccc23)CC1 | cell-free assay | – | competition with immobilised ligand | 1 µM | remaining binding | 100% |
| Nc1ncc(-c2nc(N3CCOCC3)nc(N3CCOCC3)n2)c(C(F)F)n1 | binding | – | competition with immobilised ligand | 10 µM | remaining binding | 70% |
| CC(C)(C)c1cc(C=C(C#N)C#N)cc(Br)c1O | enzyme activity | inhibitor | – | 0.5 µM | remaining activity | 120% |
| Cc1nn(C)cc1-c1nc2c(N3CCN(Cc4ccc(Cl)cc4)CC3)c(Cl)cnc2[nH]1 | binding | – | competition with immobilised ligand | 1 µM | remaining binding | 100% |
| COc1ncccc1-c1cnn2ccc(N3CCN(C(=O)OC(C)C)CC3)nc12 | binding | – | competition with immobilised ligand | 1 µM | remaining binding | 77% |
| Cn1cc(-c2cccc(N3CCc4c(sc5c4CC(C)(C)C5)C3=O)c2CO)cc(Nc2ccncn2)c1=O | enzyme activity | inhibitor | – | 1 µM | inhibition | 4% |
| Cn1cncc1[C@](O)(COc1ccc(C#N)cc1-c1ccc(OC(F)(F)F)cc1)c1ccc(C#N)cc1 | cell-free assay | – | competition with immobilised ligand | 1 µM | remaining binding | 77% |
